HTR2A ag = mouse Htr2a agonists via beta-arrestin recruitment, primary screen, cell-based, luminescence; activation, % at 7.6 µM; 360,000 tested, 0.66% active; CHO-K1 mHTR2A beta-arrestin complementation; percent of 30 µM serotonin response;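 active = activation above a run cutoff, the mean activation of all tested compounds plus 3 SD, cut at about 14% in these data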;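 note: 0% = plate median of compound wells and 100% = 30 µM serotonin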
Target sequence (P35363 whole entry, looked up): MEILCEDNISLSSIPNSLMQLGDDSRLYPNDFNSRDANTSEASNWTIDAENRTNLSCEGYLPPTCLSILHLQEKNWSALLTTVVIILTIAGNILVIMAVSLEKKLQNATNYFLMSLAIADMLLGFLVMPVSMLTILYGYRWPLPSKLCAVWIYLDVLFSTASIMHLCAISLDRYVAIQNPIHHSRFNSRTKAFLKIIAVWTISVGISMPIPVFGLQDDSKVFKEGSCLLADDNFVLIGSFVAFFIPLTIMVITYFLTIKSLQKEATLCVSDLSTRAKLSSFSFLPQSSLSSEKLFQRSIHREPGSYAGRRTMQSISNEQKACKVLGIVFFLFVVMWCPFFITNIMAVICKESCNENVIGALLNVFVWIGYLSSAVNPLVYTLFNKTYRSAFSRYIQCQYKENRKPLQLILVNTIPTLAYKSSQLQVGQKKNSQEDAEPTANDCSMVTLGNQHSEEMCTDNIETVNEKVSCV
TAAR1 agonist = human TAAR1 agonists, primary screen, Fluo-8 calcium fluorescence, CHO RD-HGA16 cells. Trace amine-associated receptor 1 (Homo sapiens), Q96RJ0. vehicle wells 0%, saturating PEA agonist 100%. activation, % at 3 µM. 360,000 tested, 0.99% active. AID 624467, 2012;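 active = activation above the mean activation of all test compounds in the run plus 3 SD, cut at about 38% in these data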
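System: CHO RD-HGA16 cells carrying human TAAR1 plus Gα16; Incubation: 17-24 h seeding, 75 min 37 °C dye, 30 min RT; Measured by: Fluo-8 fluorescence, 5 s baseline then 140 s kinetic read; Control set: DMSO and PEA EC100; Replication: single well for each compound.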
TAAR1 antagonist = human TAAR1 antagonists, primary screen, Fluo-8 calcium fluorescence, CHO RD-HGA16 cells. Trace amine-associated receptor 1 (Homo sapiens), Q96RJ0. antagonist. inhibition, % at 3 µM. 360,000 tested, 1.5% active. AID 624466, 2012;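 active = inhibition above a per-plate cutoff, the mean inhibition of test compounds on that plate plus 3 SD, cut at about 49% in these data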;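 note: 0% = DMSO plus EC80 beta-PEA response and 100% = DMSO alone without agonist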
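System: CHO RD-HGA16 cells bearing hTAAR1. Reagent: EC80 β-phenethylamine stimulus. Schedule: seeding 17-24 h prior, 75-min 37 °C, 30-min RT dye loading. Signal: Fluo-8 intracellular calcium dye fluorescence, real-time kinetic reads. Read-out: % inhibition from peak post-agonist over basal fluorescence ratio. Benchmarks: vehicle wells and EC80 agonist wells. Replicates: n of 1.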
CHRM1 antagonist = human M1 muscarinic receptor antagonists, primary screen, CHO-K1 cells, Fluo-8 calcium fluorescence, 1536-well. CHO-K1 hM1, ACh EC80 antagonist. inhibition, % at 3 µM. 360,000 tested, 1.3% active. Muscarinic acetylcholine receptor M1 (Homo sapiens), P11229;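 active = percent inhibition above its own plate's cutoff, namely the mean of that plate's compound wells plus 3 SD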;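 note: peak over basal fluorescence ratio during 140 s after agonist addition; 0% = ACh EC80 plus DMSO and 100% = DMSO alone without agonist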
M1 ag = human M1 muscarinic receptor agonists, primary screen, Fluo-8 calcium fluorescence, CHO-K1 cells, HTS | Muscarinic acetylcholine receptor M1 (Homo sapiens), P11229 | 360,000 tested, 0.33% active | activation, % at 3 µM | CHO-K1 hM1, agonist mode; 0% DMSO, 100% acetylcholine EC100;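 active = activation above the run's mean compound activation plus 3 SD, cut at about 16% in these data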;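 note: peak over basal fluorescence ratio within a 140 s kinetic read after compound addition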
M1 PAM = human M1 muscarinic receptor positive allosteric modulators, primary screen, CHO-K1 cells, Fluo-8 calcium fluorescence, 1536-well; CHO-K1 hM1, ACh EC20; 0% = ACh EC20, 100% = maximal ACh; activation, % at 3 µM; 360,000 tested, 0.088% active; AID 588819, 2011; in the data active = activation above about 19%, passing the limit was not always enough
TAAR1 nonsel count = nonselective antagonists in TAAR1 counter-screen cells, counter-screen for hTAAR1 antagonist project, cell-based, fluorescence, calcium | shares compounds with TAAR1 antagonist | counterscreen cell line, antagonist mode | inhibition, % at 3 µM | 2,400 tested, 77% active | AID 651780, 2012; in the data active = inhibition above about 22%;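 note: CHO-Ga16 host cells stimulated with ATP at an EC80 level; 0% = agonist EC80 plus vehicle and 100% = vehicle without agonist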
TAAR1 ant conf = human TAAR1 antagonists, retest of hits, confirmation, cell-based, fluorescence. shares compounds with TAAR1 antagonist. TAAR1-expressing cells, fluorescence antagonist read-out. inhibition, % at 3 µM. 2,400 tested, 40% active; in the data active = inhibition above about 49%;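 note: CHO-Ga16 host cells challenged with agonist PEA near its EC80; 0% = agonist at EC80 plus vehicle and 100% = vehicle with no agonist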
Ga16 ag counter = calcium activation in Ga16-expressing cells, counter-screen for TAAR1 antagonist project, cell-based, fluorescence; AID 651953, 2012; shares compounds with TAAR1 antagonist; agonist counterscreen; 2,400 tested, 18% active; activation, % at 3 µM; in the data active = activation above about 12%;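 note: 0% = vehicle wells and 100% = saturating stimulus response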
TAAR1 ag count = TAAR1 activation by candidate antagonists – cell-based, fluorescence, counter-screen for TAAR1 antagonist project | shares compounds with TAAR1 antagonist | hTAAR1 cell line, agonist mode | activation, % at 3 µM | 2,400 tested, 2% active | AID 651955, 2012; in the data active = activation above about 37%;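 note: CHO cells stably expressing TAAR1 with calcium dye readout; 0% = DMSO vehicle and 100% = full agonist response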
* hit, by the source's call; . = not tested or not shown. This is a sample that favours compounds with a hit; in the whole collection about 3.9% have one here.

SMILES | HTR2A ag | TAAR1 agonist | TAAR1 antagonist | CHRM1 antagonist | M1 ag | M1 PAM | TAAR1 nonsel count | TAAR1 ant conf | Ga16 ag counter | TAAR1 ag count
FC(F)(F)c1ccccc1/C=N/n1c(COc2ccccc2)n[nH]c1=S | -3 | -3 | 8 | -9 | -6 | 2 | . | . | . | .
CC(=O)c1ccc(OCCCC(=O)OCC(=O)Nc2c(C)nn(-c3ccccc3)c2C)cc1 | 10 | 8 | 15 | 1 | 2 | -2 | . | . | . | .
COc1cc(-c2csc(N3CCOCC3)n2)cc(OC)c1OC | 0 | 6 | 9 | -6 | -3 | 4 | . | . | . | .
O=C(c1ccco1)N1CCN(C2CN(Cc3cn(Cc4ccccc4C(F)(F)F)nn3)S(=O)(=O)C2)CC1 (configuration not stated) | 0 | -1 | 1 | -2 | -8 | 6 | . | . | . | .
COC(=O)c1cc2c(c3c4cc(F)ccc4n(S(=O)(=O)c4cccc(C)c4)c13)C(=O)N(Cc1ccc(C(F)(F)F)cc1)C2 | . | -1 | -41 | . | . | . | . | . | . | .
OCc1cn(-c2ccccc2)nc1-c1ccc(-c2nn(-c3ccccc3)cc2CO)cc1 | 2 | 21 | 54* | -12 | -1 | 2 | 41* | 61* | 12* | 12
Cc1ccc(S(=O)(=O)N2CCN(C(=O)CNC(=O)c3ccc(Br)o3)CC2)cc1 | 2 | 0 | -9 | 4 | -1 | 2 | . | . | . | .
CC(C)(C)c1cc(C(=O)N/N=C/c2ccc(-c3ccccc3[N+](=O)[O-])o2)n[nH]1 | -6 | 5 | 63* | 22 | -2 | -8 | 27* | 53* | 7 | 3
CCN(CC(=O)Nc1ccc(NC(C)=O)cc1)C(=O)c1oc2c(ccc3ccccc32)c1C | 2 | 33 | 64* | 30 | 0 | -12 | 39* | 61* | 18* | 28
COCc1ccc(-c2c(-c3ccsc3)oc(=O)c3cc(OC)c(OC)cc23)cc1 | 5 | 2 | 58* | 2 | -1 | -5 | 17 | 33 | 2 | 1
CCN(CC)S(=O)(=O)c1cccc(NC(=O)CCNC(=O)c2ccc([N+](=O)[O-])cc2)c1 | 2 | 0 | -15 | -18 | -1 | 4 | . | . | . | .
C=C(C)COc1ccc(-c2n[nH]c(C)c2Oc2ccccc2OC)c(O)c1 | -1 | -2 | 52* | -3 | -3 | 3 | 8 | 10 | 1 | 2
COc1cc(OC)c(C(=O)N(CCc2ccccc2)Cc2ccccc2)cc1OC | 5 | 2 | 10 | -10 | 6 | 12 | . | . | . | .
CC(C(=O)Nc1ccc(S(=O)(=O)N2CCOCC2)cc1)N1C(=O)C2CC=CCC2C1=O (configuration not stated) | 8 | 6 | 10 | 6 | -4 | 3 | . | . | . | .
Cc1ccc(S(=O)(=O)N2CCOCC2)cc1NC(=O)COc1ccc(C(=O)c2ccccc2)cc1 | -2 | 23 | 82* | 37* | 1 | -20 | 37* | 59* | 14* | 13
O=C(c1ccc(N2CCN(C(=O)c3cccc(F)c3)CC2)cc1)c1cccc(F)c1 | -2 | 4 | 53* | -8 | 0 | 2 | 24* | 34 | 9 | 11
CN(C)CCCCCCN(C)C | . | 1 | 6 | . | . | . | . | . | . | .
O=C(OCn1ncc(Cl)c(Cl)c1=O)c1ccc(C(F)(F)F)cc1 | 5 | 13 | 66* | 3 | -6 | 4 | 35* | 40 | 6 | 7
COc1ccc(NC(=O)N2CCN(c3nc(-c4cccc(OC)c4)cs3)CC2)cc1 | -2 | 10 | 64* | 18 | -5 | -8 | 38* | 59* | 8 | 1
CCc1cc2cc(C)cc(C)c2[nH]c1=S | 0 | 4 | 3 | 2 | -3 | 7 | . | . | . | .
COCCN1C(=O)CS/C1=C(/C#N)C(=O)NCc1ccco1 | 2 | 4 | -21 | 2 | -1 | 2 | . | . | . | .
CCC(=O)N1CCN(c2ccc(NC(=O)COc3ccccc3[N+](=O)[O-])cc2)CC1 | -3 | 21 | 86* | 31* | 2 | -13 | 32* | 57* | 14* | 15
CCO[C@@H]1OC(C(=O)NCc2ccccc2)=C[C@H](c2ccc3c(c2)OCO3)[C@H]1CCCO | 0 | 10 | -11 | 10 | -10 | -8 | . | . | . | .
Cc1c(Cl)c([N+](=O)[O-])nn1Cc1ccc(C(=O)N/N=C\c2cccc(Br)c2)o1 | -6 | 9 | 65* | 9 | -3 | -7 | 35* | 44 | 7 | 2
O=C(NCCc1ccc(Cl)cc1)c1ccc(CS(=O)Cc2ccccc2Cl)o1 (configuration not stated) | -1 | 9 | 60* | 37* | -2 | -18 | 29* | 40 | 9 | 8
SMILES | HTR2A ag | TAAR1 agonist | TAAR1 antagonist | CHRM1 antagonist | M1 ag | M1 PAM | TAAR1 nonsel count | TAAR1 ant conf | Ga16 ag counter | TAAR1 ag count
CC12CCC(=O)C=C1CCC1C2C(O)CC2(C)C1CCC2(O)C(=O)COC(=O)COCC(=O)O (configuration not stated) | 14 | 1 | -18 | -10 | -1 | 6 | . | . | . | .
COC(=O)[C@]12C[C@H](CC(=O)N3CCCCC3)C(=O)N(Cc3ccccc3)C1=C[C@H](C(C)(C)C)O[C@@H]2C | . | -1 | -11 | . | . | . | . | . | . | .
Cc1cc(OCCN2CC(C)OC(C)C2)ccc1[N+](=O)[O-] (configuration not stated) | -6 | 14 | -3 | 12 | -9 | 0 | . | . | . | .
CSCCC(C(=O)Nc1c(C)cccc1C)N1CCC(Cc2ccccc2)CC1 (configuration not stated) | -1 | -1 | 19 | -20 | -3 | -2 | . | . | . | .
COc1ccccc1CCn1cnc(-c2ccc(F)cc2F)c1CC(C)C | . | 14 | 15 | . | . | . | . | . | . | .
NC(=O)c1nsc(C(=O)N(c2ccccc2)C(C(=O)NCC2CCCO2)c2ccc(F)cc2)c1N (configuration not stated) | -5 | 14 | 51* | 0 | 1 | -2 | 20 | 39 | 9 | 13
